# Test results: ChEMBL document CHEMBL1811802, “Synthesis and significant cytostatic activity of 7-hetaryl-7-deazaadenosines” (J Med Chem, 2011)
# Key:
# [1] = biological target: Adenosine kinase (Homo sapiens, UniProt P55263); test: Inhibition of human ADK using [3H]-adenosine by scintillation counting
# [2] = Cytotoxicity against human MES-SA cells after 3 days by MTT assay; assay type: functional, cell-based; settings: 72 h
# [3] = Cytotoxicity against mouse P388D1 cells after 3 days by MTT assay; assay type: functional, cell-based; settings: P388D1, 72 h
# [4] = Cytotoxicity against human NCI-H146 cells after 3 days by MTT assay; assay type: functional, cell-based; settings: NCI-H146, 72 h
# [5] = tested on: SK-MEL-2; test: Cytotoxicity against human SK-MEL-2 cells after 3 days by MTT assay; assay type: functional, cell-based; settings: SK-MEL-2, 72 h
# [6] = tested on: DU-145; test: Cytostatic activity against human DU145 cells after 5 days by SRB assay; assay type: functional; settings: DU-145, 120 h
# Method in brief: (§1)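 Cells seeded per line density, overnight at 37 °C; day-zero plate TCA-fixed. 5-fold serial dilutions added, 5-day incubation; TCA fixation, 0.057% SRB in 1% acetic acid 30 min, dye dissolved in 10 mM Tris pH 10.5, A500. Growth relative to day-zero and untreated; GIC50 from sigmoidal dose–response fit; mean of two independent experiments.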
# [7] = tested on: EL4; test: Cytotoxicity against mouse EL4 cells after 3 days by MTT assay; assay type: functional, cell-based; settings: EL4, 72 h
# [8] = tested on: LNCaP; test: Cytotoxicity against human LNCAP cells after 3 days by MTT assay; assay type: functional, cell-based; settings: 72 h
# [9] = tested on: HL-60; test: Cytotoxicity against human HL60 cells after 3 days by XTT assay; assay type: functional, cell-based; settings: HL-60, 72 h
# Method in brief: (§2)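 Suspension-grown cell lines, 3-day compound incubation; viability read by XTT metabolic assay; IC50 averaged from four independent experiments.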
# [10] = tested on: MCF7; test: Cytotoxicity against human MCF7 cells after 3 days by MTT assay; assay type: functional, cell-based; settings: MCF7, 72 h
# [11] = tested on: A549; test: Cytostatic activity against human A549 cells after 5 days by SRB assay; assay type: functional; settings: A549, 120 h; method in brief: as §1
# [12] = tested on: K562; test: Cytotoxicity against human K562 cells after 3 days by MTT assay; assay type: functional, cell-based; settings: K562, 72 h
# [13] = tested on: BT-549; test: Cytostatic activity against human BT549 cells after 5 days by SRB assay; assay type: functional; settings: BT-549, 120 h; method in brief: as §1
# [14] = tested on: PC-3; test: Cytotoxicity against human PC3 cells after 3 days by MTT assay; assay type: functional, cell-based; settings: PC-3, 72 h
# [15] = tested on: SK-OV-3; test: Cytotoxicity against human SKOV3 cells after 3 days by MTT assay; assay type: functional, cell-based; settings: SK-OV-3, 72 h
# [16] = tested on: K562; test: Cytotoxicity against human paclitaxel resistant K562 cells after 3 days by MTT assay; assay type: functional, cell-based; settings: K562, 72 h
# [17] = tested on: HeLa; test: Cytotoxicity against human HeLa cells after 3 days by MTT assay; assay type: functional, cell-based; settings: 72 h
# [18] = tested on: HT-29; test: Cytotoxicity against human HT-29 cells after 3 days by MTT assay; assay type: functional, cell-based; settings: HT-29, 72 h
# [19] = tested on: NCI-H23; test: Cytostatic activity against human NCI-H23 cells after 5 days by SRB assay; assay type: functional; settings: NCI-H23, 120 h; method in brief: as §1
# [20] = tested on: MDA-MB-231; test: Cytotoxicity against human MDA-MB-231 cells after 3 days by MTT assay; assay type: functional, cell-based; settings: MDA-MB-231, 72 h
# [21] = Cytotoxicity against human HeLaS3 cells after 3 days by XTT assay; assay type: functional, cell-based; settings: HeLa S3, 72 h; method in brief: as §2
# [22] = tested on: BT-549; test: Cytotoxicity against human BT549 cells after 3 days by MTT assay; assay type: functional, cell-based; settings: BT-549, 72 h
# [23] = tested on: CCRF-CEM; test: Cytotoxicity against human CCRF-CEM cells after 3 days by XTT assay; assay type: functional, cell-based; settings: 72 h; method in brief: as §2
# [24] = tested on: PC-3; test: Cytostatic activity against human PC3 cells after 5 days by SRB assay; assay type: functional; settings: PC-3, 120 h; method in brief: as §1
# [25] = tested on: HCT-116; test: Cytostatic activity against human HCT116 cells after 5 days by SRB assay; assay type: functional; settings: HCT-116, 120 h; method in brief: as §1
# [26] = Cytotoxicity against human CEM-DNR-bulk cells after 3 days by MTT assay; assay type: functional, cell-based; settings: 72 h
# [27] = tested on: L1210; test: Cytotoxicity against mouse L1210 cells after 3 days by MTT assay; assay type: functional, cell-based; settings: L1210, 72 h
# [28] = Cytotoxicity against human U87MG cells after 3 days by MTT assay; assay type: functional, cell-based, U-87MG ATCC; settings: U-87 MG, 72 h
# [29] = tested on: MAT-Ly-Lu; test: Cytotoxicity against rat MAT-LyLu cells after 3 days by MTT assay; assay type: functional, cell-based; settings: 72 h
# [30] = tested on: CT26; test: Cytotoxicity against mouse CT26 cells after 3 days by MTT assay; assay type: functional, cell-based; settings: CT26, 72 h
# [31] = Cytostatic activity against human Hs578 cells after 5 days by SRB assay; assay type: functional; settings: Hs578, 120 h; method in brief: as §1
# [32] = tested on: HCT-116; test: Cytotoxicity against human HCT116 cells after 3 days by MTT assay; assay type: functional, cell-based; settings: HCT-116, 72 h
# [33] = tested on: MT4; test: Cytostatic activity against human MT4 cells after 5 days by SRB assay; assay type: functional; settings: MT4, 120 h
# [34] = tested on: BV-173; test: Cytotoxicity against human BV173 cells after 3 days by MTT assay; assay type: functional, cell-based; settings: BV-173, 72 h
# [35] = tested on: BJ; test: Cytotoxicity against human BJ cells after 3 days by MTT assay; assay type: cell-based; settings: 72 h
# [36] = tested on: HPAC; test: Cytotoxicity against human HPAC cells after 3 days by MTT assay; assay type: functional, cell-based; settings: 72 h
# [37] = tested on: C6; test: Cytotoxicity against rat C6 cells after 3 days by MTT assay; assay type: functional, cell-based; settings: C6, 72 h
# [38] = tested on: SK-N-AS; test: Cytotoxicity against human SK-N-AS cells after 3 days by MTT assay; assay type: functional, cell-based; settings: 72 h
# [39] = Inhibition of RNA polymerase 2 in human HeLaScribe nuclear extracts after 1 hr; settings: read-out: IC50
# Method in brief: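 HeLaScribe nuclear extract transcription with CMV(+) template DNA, 3 mM MgCl2, 400 μM CTP/GTP/UTP, 25 μM [33P]ATP. Inhibitor preincubated 5 min at 30 °C, then 1 h at 30 °C. Products run on 6% urea–polyacrylamide gel; full-length transcript quantified; IC50 is 50% product decrease.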
# Adenosine kinase, sequence (P55263 whole entry): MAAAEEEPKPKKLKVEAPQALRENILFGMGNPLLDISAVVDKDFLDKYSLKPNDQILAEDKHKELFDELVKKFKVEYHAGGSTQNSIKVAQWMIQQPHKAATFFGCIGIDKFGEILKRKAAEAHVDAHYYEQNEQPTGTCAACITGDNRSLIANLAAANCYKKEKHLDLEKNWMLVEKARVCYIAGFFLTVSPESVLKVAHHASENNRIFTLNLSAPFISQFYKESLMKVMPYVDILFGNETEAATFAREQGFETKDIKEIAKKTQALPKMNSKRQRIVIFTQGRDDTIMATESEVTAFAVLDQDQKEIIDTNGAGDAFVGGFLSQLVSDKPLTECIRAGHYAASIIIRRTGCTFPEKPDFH
IC50 [1] [nM],GI50 [6] [nM],GI50 [11] [nM],GI50 [13] [nM],GI50 [19] [nM],SMILES,IC50 [2] [nM],IC50 [3] [nM],IC50 [4] [nM],IC50 [5] [nM],IC50 [7] [nM],IC50 [8] [nM],IC50 [9] [nM],IC50 [10] [nM],IC50 [12] [nM],IC50 [14] [nM],IC50 [15] [nM],IC50 [16] [nM],IC50 [17] [nM],IC50 [18] [nM],IC50 [20] [nM],also measured
> 5000,330,34,28,198,Nc1ncnc2c1c(-c1ccoc1)cn2[C@@H]1O[C@H](CO)[C@@H](O)[C@H]1O,1330,139,> 10000,> 10000,> 10000,112,9060,9740,200,> 10000,> 10000,147,350,394,126,IC50 [21]: 20 nM; IC50 [22]: 452 nM; IC50 [23]: 70 nM; GI50 [24]: 418 nM; GI50 [25]: 15 nM; IC50 [26]: 364 nM; IC50 [27]: 445 nM; IC50 [28]: > 10000 nM; IC50 [29]: 1860 nM; IC50 [30]: 1670 nM; GI50 [31]: 21 nM; IC50 [32]: 425 nM; GI50 [33]: 170 nM; IC50 [34]: 68 nM; IC50 [35]: > 10000 nM; IC50 [36]: 133 nM; IC50 [37]: > 10000 nM; IC50 [38]: > 10000 nM
> 5000,97,16,28,73,Nc1ncnc2c1c(-c1ccsc1)cn2[C@@H]1O[C@H](CO)[C@@H](O)[C@H]1O,76,76,> 10000,> 10000,> 10000,68,6620,7250,67,> 10000,> 10000,93,124,184,82,IC50 [21]: 60 nM; IC50 [22]: 120 nM; IC50 [23]: 110 nM; GI50 [24]: 1320 nM; GI50 [25]: 7 nM; IC50 [26]: 110 nM; IC50 [27]: 199 nM; IC50 [28]: > 10000 nM; IC50 [29]: 525 nM; IC50 [30]: 225 nM; GI50 [31]: 50 nM; IC50 [32]: 194 nM; GI50 [33]: 124 nM; IC50 [34]: 29 nM; IC50 [35]: > 10000 nM; IC50 [36]: 110 nM; IC50 [37]: 8290 nM; IC50 [38]: > 10000 nM
–,–,–,–,–,Nc1ncnc2c1ccn2[C@@H]1O[C@H](COP(=O)(O)OP(=O)(O)OP(=O)(O)O)[C@@H](O)[C@H]1O [TUBERCIDIN TRIPHOSPHATE],–,–,–,–,–,–,–,–,–,–,–,–,–,–,–,IC50 [39]: 93000 nM
–,–,–,–,–,Nc1ncnc2c1c(-c1ccsc1)cn2[C@@H]1O[C@H](COP(=O)(O)OP(=O)(O)OP(=O)(O)O)[C@@H](O)[C@H]1O,–,–,–,–,–,–,–,–,–,–,–,–,–,–,–,IC50 [39]: 91000 nM
